This note sets out measurements from paper PMC2925318 (Tetrahedron, 2010).

What is called IC50 is the concentration that inhibits the measured activity by half. Read a low IC50 as greater potency in that assay.

For the test, the target named is Concanavalin A (Con A) (Canavalia ensiformis, UniProt P02866). In kind it is binding. In outline: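 Gold chip with mixed carboxyl/hydroxyl dithiol monolayer, aminoethoxyethyl mannoside coupled by EDC/NHS; hydroxyl-only reference flowcell. Con A (2 μM monomer) mixed 1:1 with test compound, equilibrated ≥1 h, then injected at 10 μL/min in 10 mM PBS pH 7.4, 25 °C. Methyl-mannose/HCl regeneration. Glycodendrimers run in triplicate, 2-fold series 50 μg/mL–39 ng/mL. Double-referenced equilibrium responses were fitted to a four-parameter logistic to give IC50.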
Chain of Concanavalin A (Con A) (P02866 164-281 limits assumed): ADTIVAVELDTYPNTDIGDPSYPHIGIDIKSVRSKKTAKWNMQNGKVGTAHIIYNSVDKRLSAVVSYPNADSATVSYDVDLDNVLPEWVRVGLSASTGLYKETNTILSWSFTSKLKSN
Chain of Concanavalin A (Con A) (P02866 30-148 limits assumed): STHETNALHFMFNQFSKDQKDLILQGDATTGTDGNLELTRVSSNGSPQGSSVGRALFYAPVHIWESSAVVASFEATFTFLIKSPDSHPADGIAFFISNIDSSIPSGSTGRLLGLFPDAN

The compound `CO[C@H]1O[C@H](CO)[C@@H](O)[C@H](O)[C@@H]1O` [Methyl mannose] yielded a half-inhibitory concentration (IC50) of 240 µM.
